Paper PMC7810645 (Targeted Oncology, 2020)
Read-outs that look alike come from different tables or passages of the source.

Tests used:
[1] = system: PARP1; settings: read-out: IC50, enzymatic activity of PARP1; cited from earlier work
[2] = system: PARP2; settings: read-out: IC50, enzymatic activity of PARP2; cited from earlier work
[3] = system: PARP enzymes at sites of DNA damage; settings: cited from earlier work
[4] = system: patients with high-grade epithelial ovarian, fallopian tube, or primary peritoneal cancer; type: in vivo, human
Summary of the method: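 Patients had newly diagnosed stage IIIB–IV disease, ECOG 0–1 and no prior anticancer therapy. All received six cycles of carboplatin AUC 5 plus paclitaxel 175 mg/m2 and bevacizumab, each d1 q21d. Oral maintenance drug began within 9 weeks, continuous BID in 28-day cycles, first dose 7 days before bevacizumab. Three-patient cohorts (Fibonacci triplets). DLTs were assessed over the first two cycles, with AEs graded by CTCAE v4.03.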

[5] = Rucaparib plasma pharmacokinetics in patients; type: in vivo, human; settings: for AUC(0-t) / Tmax / Cmax: human, plasma, oral; for Tmax: mean (±SD)
Summary of the method: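 Oral dosing was 400, 500 or 600 mg BID. Cycle 1 blood was drawn on day −7 (first dose, before bevacizumab), day 1 (bevacizumab infusion) and day 21, at 1, 2, 3, 4, 6, 8 and 24 h post-dose. Plasma was assayed by validated HPLC-MS. Day −7 yielded Cmax, Tmax and AUC0–8h, and days 1/21 gave steady-state Cmax, Cmin and AUC, all by noncompartmental analysis. Summaries were mean, SD, CV, median and geometric mean.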

[6] = system: patients; settings: rucaparib 600 mg BID single agent, ARIEL3; cited from earlier work
[7] = system: patients; settings: cited from earlier work
[8] = system: patients with recurrent, platinum-sensitive ovarian cancer; settings: niraparib 300 mg daily + bevacizumab 15 mg/kg d1 q21d vs niraparib 300 mg daily alone; cited from earlier work
[9] = rucaparib 400 mg BID (n = 3) + bevacizumab
[10] = rucaparib 500 mg BID (n = 3) + bevacizumab
[11] = rucaparib 600 mg BID (n = 3) + bevacizumab
[12] = steady state, day 1 (bevacizumab infusion), 400 mg BID, n 3
[13] = steady state, day 1 (bevacizumab infusion), 500 mg BID, n 3
[14] = steady state, day 1 (bevacizumab infusion), 600 mg BID, n 3
[15] = steady state, day 21, with bevacizumab, 400 mg BID, n 2
[16] = steady state, day 21, with bevacizumab, 500 mg BID, n 3
[17] = steady state, day 21, with bevacizumab, 600 mg BID, n 2

Molecule: Cn1ncnc1[C@H]1c2n[nH]c(=O)c3cc(F)cc(c23)N[C@@H]1c1ccc(F)cc1 [talazoparib]
- potency for DNA trapping [3]: more potent DNA trapping abilities

Molecule: CNCc1ccc(-c2[nH]c3cc(F)cc4c3c2CCNC4=O)cc1 [rucaparib]
- maximum tolerated dose (MTD) ([4]; BID, combined with bevacizumab 15 mg/kg d1 q21d): 500 mg
- safety concerns from the combination of rucaparib and bevacizumab ([4]; all dose cohorts): no new safety concerns
- Anemia, grade 1: number of patients with an event [4, 9]: 1
- Arthralgia, grade 1: number of patients with an event [4, 9]: 2 (2)
- Arthralgia, grade 1: number of total events [4, 9]: 2 (2)
- Cutaneous erythema, grade 1: number of patients with an event [4, 9]: 1
- Fatigue, grade 1: number of patients with an event [4, 9]: 1
- Feet paresthesia, grade 1: number of patients with an event [4, 9]: 1
- Genital herpes, grade 1: number of patients with an event [4, 9]: 1
- Genital herpes, grade 2: number of patients with an event [4, 9]: 1
- Headache, grade 1: number of patients with an event [4, 9]: 1
- Mucosal dryness, grade 1: number of patients with an event [4, 9]: 1
- Nausea, grade 1: number of patients with an event [4, 9]: 1
- Neuropathy, grade 1: number of patients with an event [4, 9]: 1
- Transaminases increase, grade 1: number of patients with an event [4, 9]: 1
- dose-limiting toxicities (DLTs) ([4]; rucaparib 400 mg BID + bevacizumab 15 mg/kg d1 q21d): No DLTs
- Abdominal pain, grade 1: number of patients with an event [4, 10]: 1
- Arthralgia, grade 1: number of patients with an event [4, 10]: 1
- Bleeding gums, grade 1: number of patients with an event [4, 10]: 1
- Diarrhea, grade 1: number of patients with an event [4, 10]: 1
- Diarrhea, grade 1: number of total events [4, 10]: 3
- Dysgeusia, grade 1: number of patients with an event [4, 10]: 1
- Dysgeusia, grade 2: number of patients with an event [4, 10]: 1
- Fatigue, grade 1: number of patients with an event [4, 10]: 1
- Flushes, grade 1: number of patients with an event [4, 10]: 1
- High cholesterol, grade 1: number of patients with an event [4, 10]: 1
- High cholesterol, grade 2: number of patients with an event [4, 10]: 1
- Hypertension, grade 2: number of patients with an event [4, 10]: 3 (3)
- Hypertension, grade 2: number of total events [4, 10]: 3 (3)
- Insomnia, grade 2: number of patients with an event [4, 10]: 1
- Nausea, grade 1: number of patients with an event [4, 10]: 2 (2)
- Nausea, grade 1: number of total events [4, 10]: 2 (2)
- Transaminases increase, grade 1: number of patients with an event [4, 10]: 1
- Vomiting, grade 1: number of patients with an event [4, 10]: 1
- dose-limiting toxicities (DLTs) ([4]; rucaparib 500 mg BID + bevacizumab 15 mg/kg d1 q21d): No DLTs
- ALT increase, grade 2: number of patients with an event [4, 11]: 1
- ALT increase, grade 3: number of patients with an event [4, 11]: 1
- AST increase, grade 2: number of patients with an event [4, 11]: 1
- AST increase, grade 3: number of patients with an event [4, 11]: 1
- Abdominal pain, grade 1: number of patients with an event [4, 11]: 1
- Arthralgia, grade 1: number of patients with an event [4, 11]: 1
- Arthralgia, grade 2: number of patients with an event [4, 11]: 1
- Constipation, grade 2: number of patients with an event [4, 11]: 1
- Depression, grade 1: number of patients with an event [4, 11]: 1
- Depression, grade 1: number of total events [4, 11]: 2
- Depression, grade 2: number of patients with an event [4, 11]: 1
- Depression, grade 3: number of patients with an event [4, 11]: 1
- Diarrhea, grade 1: number of patients with an event [4, 11]: 1
- Dysgeusia, grade 1: number of patients with an event [4, 11]: 1
- Epigastralgia, grade 1: number of patients with an event [4, 11]: 1
- Fatigue, grade 1: number of patients with an event [4, 11]: 1
- Fever, grade 2: number of patients with an event [4, 11]: 1
- Hallucination, grade 3: number of patients with an event [4, 11]: 1
- Headache, grade 1: number of patients with an event [4, 11]: 1
- Lack of appetite, grade 1: number of patients with an event [4, 11]: 1
- Limb pain, grade 1: number of patients with an event [4, 11]: 1
- Mucositis, grade 1: number of patients with an event [4, 11]: 1
- Nausea, grade 1: number of patients with an event [4, 11]: 3
- Nausea, grade 1: number of total events [4, 11]: 4
- Nausea, grade 2: number of patients with an event [4, 11]: 1
- Nausea, grade 2: number of total events [4, 11]: 3
- Neutrophils decreased, grade 2: number of patients with an event [4, 11]: 1
- Skin bruises, grade 1: number of patients with an event [4, 11]: 1
- Stranguria, grade 1: number of patients with an event [4, 11]: 1
- Toothache, grade 1: number of patients with an event [4, 11]: 1
- patients affected by DLTs ([4]; rucaparib 600 mg BID + bevacizumab 15 mg/kg d1 q21d): two out of three patients
- range of trough concentrations ([5]; 400 mg BID): 1.5 to 1.6 µg/mL
- range of trough concentrations ([5]; 500 mg BID): 1.8 to 2.0 µg/mL
- range of trough concentrations ([5]; 600 mg BID): 1.6 to 2.1 µg/mL
- dose proportionality of plasma exposure ([5]; 400-600 mg BID): approximately dose proportional
- Cmax and AUC at steady state (days 1 and 21) relative to day −7 ([5]; all dose levels): two to three times higher
- Cmin, mean (±SD) ([5]; first administration, day −7, 400 mg BID, n 3): 0.2 ± 0.1 µg/mL
- Cmin, mean (±SD) ([5]; first administration, day −7, 500 mg BID, n 3): 0.4 ± 0.1 µg/mL
- Cmin, mean (±SD) ([5]; first administration, day −7, 600 mg BID, n 3): 0.3 ± 0.2 µg/mL
- AUC(0-t) ([5]; 400 mg): 3.4 ± 0.8 µg·h/mL
- Tmax ([5]; 400 mg, first administration, day −7, 400 mg BID, n 3): 3.4 ± 0.7 h
- AUC(0-t) ([5]; 500 mg): 4.7 ± 1.9 µg·h/mL
- Cmax ([5]; 500 mg): 0.9 ± 0.6 µg/mL
- Tmax ([5]; 500 mg, steady state, day 21, with bevacizumab, 500 mg BID, n 3): 2 ± 1 h
- AUC(0-t) ([5]; 600 mg): 4.9 ± 1.6 µg·h/mL
- Cmax ([5]; 600 mg): 1 ± 0.2 µg/mL
- Tmax ([5]; 600 mg, first administration, day −7, 600 mg BID, n 3): 3.4 ± 1.2 h
- Tmax [5, 12]: 4.6 ± 2.9 h
- Tmax [5, 13]: 1.7 ± 1.2 h
- Tmax [5, 14]: 3 ± 1 h
- CmaxSS, mean (±SD) [5, 12]: 2.4 ± 0.2 µg/mL
- CminSS, mean (±SD) [5, 12]: 1.4 ± 0.3 µg/mL
- Ctrough, mean (±SD) [5, 12]: 1.6 ± 0.1 µg/mL
- CmaxSS, mean (±SD) [5, 13]: 2.6 ± 0.5 µg/mL
- CminSS, mean (±SD) [5, 13]: 1.6 ± 0.7 µg/mL
- Ctrough, mean (±SD) [5, 13]: 1.8 ± 0.7 µg/mL
- CmaxSS, mean (±SD) [5, 14]: 2.6 ± 0.5 µg/mL
- CminSS, mean (±SD) [5, 14]: 1.4 ± 0.3 µg/mL
- Ctrough, mean (±SD) [5, 14]: 1.6 ± 0.1 µg/mL
- CmaxSS, mean (±SD) [5, 15]: 2.6 ± 0.9 µg/mL
- CminSS, mean (±SD) [5, 15]: 1.3 ± 0.4 µg/mL
- Ctrough, mean (±SD) [5, 15]: 1.5 ± 0.3 µg/mL
- CmaxSS, mean (±SD) [5, 16]: 2.3 ± 0.4 µg/mL
- CminSS, mean (±SD) [5, 16]: 1.5 ± 0.5 µg/mL
- Ctrough, mean (±SD) [5, 16]: 2.0 ± 0.6 µg/mL
- CmaxSS, mean (±SD) [5, 17]: 2.5 ± 1.3 µg/mL
- CminSS, mean (±SD) [5, 17]: 1.6 ± 1.2 µg/mL
- Ctrough, mean (±SD) [5, 17]: 2.1 ± 0.3 µg/mL
- patients with dose reduction due to a TEAE [6]: 55%
- patients with grade 3 or higher TEAEs [6]: 56%
- patients with grade 3 or higher anemia [6]: 19%
- incidence of increased alanine/aspartate aminotransferase levels ([7]; vs olaparib or niraparib): higher incidence

Molecule: NC(=O)c1cccc2cn(-c3ccc([C@@H]4CCCNC4)cc3)nc12 [niraparib]
- incidence of thrombocytopenia and hypertension ([7]; vs olaparib or rucaparib): higher incidence
- PFS adjusted hazard ratio [8]: 0.35

Molecule: bevacizumab
- most frequent bevacizumab-related AE ([4]; combination with rucaparib): hypertension
